# Data published in publication PMC9352332 (ACS Omega, 2022).
# How the values were obtained:
# ALR2 = ALR2 (Homo sapiens, UniProt P15121); experiment: ALR2 in vitro enzyme inhibition assay; assay type: biochemical; details: for selectivity of inhibition, ALR2 versus ALR1 (in words): judged from ALR1 and ALR2 in vitro inhibition data
# [1] = DPPH free-radical scavenging; details: DPPH 0.025 mg mL–1 in methanol, 100 μM test compound, 517 nm
# Outline: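 Test compound mixed with methanolic DPPH and read spectrophotometrically. Percent scavenging is calculated from absorbance of sample relative to control. Ascorbic acid is the positive control.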
# ALR1 = ALR1 (Bos taurus, UniProt Q3ZCJ2); experiment: ALR1 in vitro enzyme inhibition assay; assay type: biochemical, calf
# Outline: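 Enzyme in sodium phosphate buffer pH 6.2, preincubated 10 min at 32 °C with test compound and substrate, without NADPH. Reaction started with NADPH and followed for 5 min. Absorbance read before and after cofactor addition gives % inhibition. Compound dissolved in DMSO and diluted in water to 0.1% DMSO in assay. Valproic acid is the standard. IC50 from nonlinear regression of log concentration vs remaining activity.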
# [2] = tested on: advanced glycation end products (AGEs); experiment: Bovine serum albumin glycation; assay type: biochemical; details: BSA 1 mg mL–1, 0.5 M glucose, test compound (1 mM), pH 7.4, 50 °C, 4 days; AG positive control 100 μM
# Outline: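 BSA and glucose were incubated in 0.1 M PBS, in the dark, with or without test compound. AGE fluorescence was read at excitation 350 nm and emission 460 nm. Percent inhibition was calculated from the glucose-dependent fluorescence increase (BSA ± glucose), compared with the BSA + glucose signal with or without test compound. A vehicle served as the negative control. Values are mean ± S.E.M. of three independent incubations, with Student t-test vs aminoguanidine.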
# Sequence of ALR1 (Q3ZCJ2 whole entry): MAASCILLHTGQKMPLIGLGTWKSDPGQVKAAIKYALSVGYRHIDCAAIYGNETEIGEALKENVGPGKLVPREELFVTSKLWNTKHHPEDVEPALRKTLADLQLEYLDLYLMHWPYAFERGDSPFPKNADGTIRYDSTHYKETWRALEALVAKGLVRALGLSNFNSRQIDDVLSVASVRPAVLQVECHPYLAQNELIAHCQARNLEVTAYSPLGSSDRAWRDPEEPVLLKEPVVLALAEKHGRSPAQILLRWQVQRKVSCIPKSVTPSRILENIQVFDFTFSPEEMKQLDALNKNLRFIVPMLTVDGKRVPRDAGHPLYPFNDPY
SMILES,IC50 (ALR2),"selectivity of inhibition, ALR2 versus ALR1 (in words) (ALR2)",% FRSA (percent free-radical scavenging activity) [1],IC50 (ALR1),% inhibition of AGEs (advanced glycation end-product formation) [2]
"Cc1ccc(O)c(C=NNC(=S)Nc2ccccc2)c1 [3a, 2-(2-Hydroxy-5-methylbenzylidene)-N-phenylhydrazinecarbothioamide]",4.99 ± 0.035 µM,strong but nonselective inhibition of ALR1 and ALR2,56.78%,5.13 ± 0.037 µM,59.12%
"Cc1ccc(NC(=S)NN=Cc2cc(C)ccc2O)c(C)c1 [3b, N-(2,4-Dimethylphenyl)-2-(2-hydroxy-5-methylbenzylidene)hydrazinecarbothioamide]",2.55 ± 0.021 µM,strong and selective inhibition of ALR2,63.24%,–,50.78%
"COc1cccc(NC(=S)NN=Cc2cc(C)ccc2O)c1 [3c, 2-(2-Hydroxy-5-methylbenzylidene)-N-(3-methoxyphenyl)hydrazinecarbothioamide]",1.42 ± 0.024 µM,strong and selective inhibition of ALR2,65.67%,–,66.40%
"Cc1ccc(O)c(C=NNC(=S)NCc2ccc(Cl)cc2)c1 [3d, N-(4-Chlorobenzyl)-2-(2-hydroxy-5-methylbenzylidene)hydrazinecarbothioamide]",–,–,61.34%,–,62.81%
"Cc1ccc(O)c(C=NNC(=S)NCc2ccccc2)c1 [3e, N-Benzyl-2-(2-hydroxy-5-methylbenzylidene)hydrazinecarbothioamide]",–,–,65.66%,–,56.73%
"Cc1ccc(O)c(C=NNC(=S)NC2CCCCC2)c1 [3f, N-Cyclohexyl-2-(2-hydroxy-5-methylbenzylidene)hydrazinecarbothioamide]",–,–,57.84%,–,59.86%
"Cc1ccc(O)c(C=NNC(=S)Nc2ccc(Br)cc2)c1 [3g, N-(4-Bromophenyl)-2-(2-hydroxy-5-methylbenzylidene)hydrazinecarbothioamide]",8.37 ± 0.062 µM,strong and selective inhibition of ALR2,53.56%,–,51.33%
"Cc1ccc(NC(=S)NN=Cc2cc(C)ccc2O)cc1 [3h, 2-(2-Hydroxy-5-methylbenzylidene)-N-(p-tolyl)hydrazinecarbothioamide]",3.8 ± 0.072 µM,strong but nonselective inhibition of ALR1 and ALR2,64.94%,15.8 ± 0.027 µM,–
"Cc1ccc(O)c(C=NNC(=S)Nc2c(C)cccc2C)c1 [3i, N-(2,6-Dimethylphenyl)-2-(2-hydroxy-5-methylbenzylidene)hydrazinecarbothioamide]",2.06 ± 0.057 µM,strong but nonselective inhibition of ALR1 and ALR2,71.34%,2.14 ± 0.031 µM,64.41%
"Cc1ccc(O)c(C=NNC(=S)Nc2ccc(F)cc2F)c1 [3j, N-(2,4-Difluorophenyl)-2-(2-hydroxy-5-methylbenzylidene)hydrazinecarbothioamide]",4.95 ± 0.066 µM,strong and selective inhibition of ALR2,66.57%,–,61.60%
"Cc1ccc(O)c(C=NNC(=S)Nc2cccc(F)c2)c1 [3k, N-(3-Fluorophenyl)-2-(2-hydroxy-5-methylbenzylidene)hydrazinecarbothioamide]",14.03 ± 0.047 µM,strong and selective inhibition of ALR2,53.88%,–,–
"Cc1ccc(O)c(C=NNC(=S)Nc2ccc(Cl)cc2)c1 [3l, N-(4-Chlorophenyl)-2-(2-hydroxy-5-methylbenzylidene)hydrazinecarbothioamide]",3.8 ± 0.027 µM,strong and selective inhibition of ALR2,62.44%,–,56.61%
"Cc1ccc(O)c(C=NNC(=S)Nc2ccccc2C)c1 [3m, 2-(2-Hydroxy-5-methylbenzylidene)-N-(o-tolyl)hydrazinecarbothioamide]",1.96 ± 0.029 µM,strong but nonselective inhibition of ALR1 and ALR2,63.87%,4.57 ± 0.076 µM,53.08%
"Cc1ccc(O)c(C=NNC(=S)Nc2ccc(C(C)C)cc2)c1 [3n, 2-(2-Hydroxy-5-methylbenzylidene)-N-(4-isopropylphenyl)hydrazinecarbothioamide]",3.11 ± 0.038 µM,strong and selective inhibition of ALR2,55.93%,–,68.66%
"Cc1ccc(O)c(C=NNC(=S)NCCc2ccccc2)c1 [3o, 2-(2-Hydroxy-5-methylbenzylidene)-N-phenethylhydrazinecarbothioamide]",12.15 ± 0.083 µM,strong and selective inhibition of ALR2,68.56%,–,–
"Cc1ccc(O)c(C=NNC(=S)Nc2ccc(N(C)C)cc2)c1 [3p, N-(4-(Dimethylamino)phenyl)-2-(2-hydroxy-5-methylbenzylidene)hydrazinecarbothioamide]",10.67 ± 0.064 µM,strong and selective inhibition of ALR2,71.53%,–,64.81%
"N=C(N)NN [6-AG, 6-Aminoguanidine, reference compound]",–,–,–,–,79.34%
